The values below come from ChEMBL document CHEMBL2346602, “A potent bivalent Smac mimetic (SM-1200) achieving rapid, complete, and durable tumor regression in mice” (J Med Chem, 2013).

Data set [1] relates to MDA-MB-231. Put plainly: Induction of apoptosis in human MDA-MB-231 cells assessed as cIAP1 degradation at 0.3 nM after 24 hrs by Western blot analysis. In kind it is functional, cell-based. The procedure, abridged:
(§1)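 MDA-MB-231 cells were treated 24 h with graded concentrations. Lysates were made in Tris/NaCl/EDTA/SDS/NP-40 buffer with PMSF and protease inhibitors on ice, then run on 4−20% SDS-PAGE and blotted to PVDF. Blots were probed for cIAP1, cleaved PARP, and caspase-8, -9 and -3 (full-length and cleaved), with HRP chemiluminescent detection.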

Data set [2] deals with MDA-MB-231. Put plainly: Induction of apoptosis in human MDA-MB-231 cells assessed as apoptotic cells at 10 nM after 24 hrs by trypan blue assay relative to control. In kind it is functional. The method in brief:
(§2)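 MDA-MB-231 cells were exposed to graded compound concentrations for 24 h and viability scored by trypan blue exclusion. Blue or morphologically unhealthy cells counted as dead. At least 100 cells per treatment were scored, in triplicate.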

Data set [3] relates to Rattus norvegicus. Put plainly: Apparent volume of distribution during terminal phase in Sprague-Dawley rat at 1 mg/kg, iv. In kind it is ADME, organism-based. Set-up: dose 1 mg/kg, route intravenous. Particulars: in vivo.
Data set [4] can be described thus: AUC in Sprague-Dawley rat at 1 mg/kg, iv. In kind it is ADME, organism-based. The arrangement: dose 1 mg/kg, route intravenous. Particulars: plasma.
Data set [5] concerns MDA-MB-231. Put plainly: Induction of apoptosis in human MDA-MB-231 cells assessed as caspase-3 cleavage after 24 hrs by Western blot analysis. In kind it is functional, cell-based. The method in brief: as §1
For orientation: A western blot detects proteins with antibodies after separation by electrophoresis.

The test system of data set [6] is MDA-MB-231. Put plainly: Induction of apoptosis in human MDA-MB-231 cells assessed as apoptotic cells after 24 hrs by trypan blue assay. In kind it is functional, cell-based. The procedure, abridged: as §2
The subject of data set [7] is MDA-MB-231. Put plainly: Induction of apoptosis in human MDA-MB-231 cells assessed as PARP cleavage after 24 hrs by Western blot analysis. In kind it is functional, cell-based. The method in brief:
as §1

Data set [8] deals with MDA-MB-231. Put plainly: Induction of apoptosis in human MDA-MB-231 cells assessed as caspase-8 cleavage after 24 hrs by Western blot analysis. In kind it is functional, cell-based. The procedure, abridged:
as §1

A short description of data set [9]: Elimination half life in Sprague-Dawley rat at 1 mg/kg, iv. The arrangement: dose 1 mg/kg, route intravenous. In kind it is ADME, organism-based. Particulars: in vivo, read-out: beta t1/2 (converted).
Data set [10] deals with Rattus norvegicus. Put plainly: Apparent volume of distribution during terminal phase in Sprague-Dawley rat at […], iv. In kind it is ADME, organism-based. The arrangement: dose 2.5 mg/kg, route intravenous. Particulars: in vivo.
Data set [11] concerns Mus musculus. Put plainly: Toxicity in nude immunodeficient mouse xenografted with human MDA-MB-231 cells assessed as body weight change at 3 to 10 mg/kg, iv administered every week for 4 weeks measured over 76 days. In kind it is organism-based. The arrangement: dose 3-10 mg/kg, route intravenous. Particulars: in vivo, 1824 h. The procedure, abridged: (§3)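 5 × 10⁶ MDA-MB-231 cells in 50% Matrigel injected subcutaneously, one tumor per mouse. Dosing began on day 28, at mean tumor volume 100 mm³. Tumor volume and body weight were tracked. Groups were compared by t test.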
(In general: Xenograft models place foreign cells or tissue in a host animal.)

Data set [12] is described as follows: AUC in Sprague-Dawley rat at […], iv. In kind it is ADME, organism-based. Set-up: dose 2.5 mg/kg, route intravenous. Particulars: plasma.
Data set [13] concerns MDA-MB-231. Put plainly: Induction of apoptosis in human MDA-MB-231 cells xenografted in SCID mouse assessed as caspase 3 cleavage at 5 mg/kg, iv measured at 4 hrs by Western blot analysis. The arrangement: dose 5 mg/kg. In kind it is functional, organism-based. The procedure, abridged:
(§4)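 SCID mice carried subcutaneous dorsal MDA-MB-231 xenografts (5 × 10⁶ cells with Matrigel). At about 100 mm³, mice got a single iv dose of 5 mg/kg or vehicle. They were sacrificed at set time points, and tumor lysates were Western blotted for cIAP1, XIAP, caspase-3, PARP and cleaved PARP.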

For data set [14], the system named is MDA-MB-231. Put plainly: Induction of apoptosis in human MDA-MB-231 cells xenografted in SCID mouse assessed as cIAP1 degradation at 5 mg/kg, after 2 to 24 hrs by Western blot analysis. In kind it is functional, organism-based. Set-up: dose 5 mg/kg. The method in brief:
as §4

The test system of data set [15] is MDA-MB-231. Put plainly: Induction of apoptosis in human MDA-MB-231 cells xenografted in SCID mouse assessed as decrease in XIAP level at 5 mg/kg, iv after 8 to 24 hrs by Western blot analysis. In kind it is functional, organism-based. Set-up: dose 5 mg/kg. The method in brief:
as §4

The test system of data set [16] is MDA-MB-231. Put plainly: Antitumor activity against human MDA-MB-231 cells xenografted in nude immunodeficient mouse assessed as tumor regression at 10 mg/kg/week, iv after 1 week relative to vehicle-treated control. In kind it is functional. The procedure, abridged: as §3
In data set [17] the test system is MDA-MB-231. Put plainly: Antitumor activity against human MDA-MB-231 cells xenografted in nude immunodeficient mouse assessed as tumor regression at 10 mg/kg/week, iv after 4 weeks relative to vehicle-treated control. In kind it is functional. The method in brief: as §3
A short description of data set [18]: Elimination half life in Sprague-Dawley rat at […], iv. In kind it is ADME, organism-based. The arrangement: dose 2.5 mg/kg, route intravenous. Particulars: in vivo, read-out: beta t1/2 (converted).
For data set [19], the system named is MDA-MB-231. Put plainly: Antitumor activity against human MDA-MB-231 cells xenografted in nude immunodeficient mouse assessed as tumor regression at 3 mg/kg/week, iv after 4 weeks relative to vehicle-treated control. In kind it is functional. The method in brief:
as §3

Data set [20] deals with MDA-MB-231. Put plainly: Antitumor activity against human MDA-MB-231 cells xenografted in nude immunodeficient mouse assessed as tumor regression at 3 mg/kg/week, iv after 1 week relative to vehicle-treated control. In kind it is functional. The method in brief:
as §3

For data set [21], the system named is MDA-MB-231. Put plainly: Induction of apoptosis in human MDA-MB-231 cells xenografted in SCID mouse assessed as PARP cleavage at 5 mg/kg, iv after 4 to 24 hrs by Western blot analysis. In kind it is functional, organism-based. The arrangement: dose 5 mg/kg. The method in brief:
as §4

In data set [22] the test system is MDA-MB-231. Put plainly: Induction of apoptosis in human MDA-MB-231 cells assessed as cIAP1 degradation at 1 nM after 24 hrs by Western blot analysis. In kind it is functional, cell-based. The procedure, abridged: as §1
Data set [23] deals with MDA-MB-231. Put plainly: Antitumor activity against human MDA-MB-231 cells xenografted in nude immunodeficient mouse assessed as tumor growth inhibition at 7.5 mg/kg, iv administered every week for 4 weeks measured over 76 days. In kind it is functional, organism-based. The arrangement: dose 7.5 mg/kg. The procedure, abridged:
as §3

In data set [24] the test system is MDA-MB-231. Put plainly: Antitumor activity against human MDA-MB-231 cells xenografted in nude immunodeficient mouse assessed as tumor regression at 7.5 mg/kg, iv administered every week for 4 weeks measured over 76 days. The arrangement: dose 7.5 mg/kg. In kind it is functional, organism-based. The procedure, abridged: as §3

Usually AUC stands for concentration integrated over time. Read a low AUC as low exposure.

Calls of active or inactive are those of the source. The calls are words filed in the database; no cut-off is given here. A value given as a limit tells only on which side of the number the result lay.

In the case of `CN[C@@H](C)C(=O)N[C@H]1CCCC[C@H]2CC[C@@H](C(=O)N[C@@H](c3ccccc3)c3cn(CCCCc4ccc(CCCCn5cc([C@@H](NC(=O)[C@@H]6CC[C@@H]7CCCC[C@H](NC(=O)[C@H](C)NC)C(=O)N76)c6ccccc6)nn5)cc4)nn3)N2C1=O`, in data set [1], the result was Active. The Activity is >75% in data set [2]; “Dose-dependent effect” in [5]; “Dose-dependent effect” in [6]; “Dose-dependent effect” in data set [7]; “Dose-dependent effect” in data set [8]. Further, in data set [3], the Vz/F came to 1 L/kg. Also, the AUC in data set [4] stood at 221 ng·h/mL. For the same compound, in data set [9], the half-life is 8.4 min.

`CN[C@@H](C)C(=O)N[C@H]1CN(C(=O)Nc2ccc(NC(=O)N3CC[C@H]4CC[C@@H](C(=O)NC(c5ccccc5)c5ccccc5)N4C(=O)[C@@H](NC(=O)[C@H](C)NC)C3)cc2)CC[C@H]2CC[C@@H](C(=O)NC(c3ccccc3)c3ccccc3)N2C1=O`: in data set [10], the Vz/F amounted to 0.5 L/kg. Further, the Activity entry is reported as “Non-toxic” in [11]; >75% in [2]; 88% in [16]; 99% in data set [17]; 93% in data set [19]; 55% in data set [20]. In addition, the Activity entry in data set [5], in data set [6], in data set [7] and in data set [8] was “Dose-dependent effect” in each case. This compound showed an AUC in [12] of 3770 ng·h/mL. Also, the result in data set [13], in [14], in data set [15], in data set [21] and in data set [22] was Active. Besides, in data set [18], the half-life was 4.9 h.

As for `CC(=O)O[C@@]12CO[C@@H]1C[C@H](O)[C@@]1(C)C(=O)[C@H](O)C3=C(C)[C@@H](OC(=O)[C@H](O)[C@@H](NC(=O)OC(C)(C)C)c4ccccc4)C[C@@](O)([C@@H](OC(=O)c4ccccc4)[C@H]21)C3(C)C`, in [23], the TGI entry is “Active”. Further, in [24], the result was inactive.
